Screening data: PubChem BioAssay, several laboratories
eIF4E-4G inh: eIF4E–eIF4G protein interaction inhibitors, primary screen, biochemical, uHTS, TR-FRET, eIF4GI fragment; AID 782, 2007; Eukaryotic translation initiation factor 4E (Mus musculus) + Eukaryotic translation …; inhibition, % at 21.7 µM; hit rate 0.37% among 220,000; TR-FRET eIF4E-eIF4GI(517-606) binding, 2 h;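 active means inhibition above about 30%, limit read from the data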
14-3-3 Bad inh: inhibitors of 14-3-3 zeta/Bad binding, primary screen, biochemical, TR-FRET, bovine 14-3-3 zeta; AID 781, 2007; TR-FRET 14-3-3zeta/Dy647-pBad peptide displacement, 1 h; hit rate 0.71% among 220,000; 14-3-3 protein zeta/delta (Bos taurus), P63103; inhibition, % at 21.7 µM;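 active means inhibition above about 70%, limit read from the data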
PKD1 kinase inh: inhibitors of human PKD1 kinase, biochemical, fluorescence polarization; inhibition, % (concentration not given with the values); PKD1 kinase fluorescence polarization assay; hit rate 0.056% among 200,000; Serine/threonine-protein kinase D1 (Homo sapiens), Q15139
RBBP9 inhibitor: human RBBP9 inhibitors, primary screen, biochemical, fluorescence polarization, FP-Rh probe, HTS. Serine hydrolase RBBP9 (Homo sapiens), O75884. recombinant RBBP9. inhibition, % at 7.94 µM. hit rate 0.2% among 220,000. AID 1515, 2009;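 active means inhibition above the campaign mean of all tested compounds plus 3 SD, cut at about 14% in these data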
Target sequence (O75884 whole entry, looked up): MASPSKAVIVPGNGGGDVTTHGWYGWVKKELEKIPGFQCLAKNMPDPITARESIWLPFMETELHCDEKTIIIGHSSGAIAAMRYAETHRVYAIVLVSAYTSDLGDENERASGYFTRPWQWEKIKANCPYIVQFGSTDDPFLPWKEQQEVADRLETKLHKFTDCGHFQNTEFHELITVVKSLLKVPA
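System: RBBP9 protein / Buffer or medium: Tris/NaCl buffer pH 8.0 with 0.1% Pluronic / Probe or stimulus: Serine-hydrolase probe FP-Rh, 375 nM pre-mixing / Dosing: 7.94 µM single dose, 0.794% DMSO / Times: enzyme-compound preincubation 30 min, then probe labeling 45 min, 25 °C / Technique: fluorescence polarization (mP), excitation 525 nm, emission 598 nm / Replication: singlicate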
EBV gp42 block: Epstein-Barr virus gp42 inhibitors, primary screen, biochemical, uHTS, fluorescence polarization; Fluorescence polarization binding assay, mP read-out; inhibition, % (tested at 21.74 µM); hit rate 0.42% among 220,000; AID 1085, 2008
Target sequence (Q1HVG2 whole entry, looked up): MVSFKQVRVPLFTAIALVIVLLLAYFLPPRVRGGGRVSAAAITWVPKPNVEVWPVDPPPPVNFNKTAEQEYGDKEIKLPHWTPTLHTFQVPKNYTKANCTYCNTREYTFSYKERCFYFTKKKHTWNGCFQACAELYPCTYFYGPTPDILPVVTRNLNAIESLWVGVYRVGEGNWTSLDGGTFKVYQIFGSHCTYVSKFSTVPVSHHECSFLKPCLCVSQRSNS
A number is an active result; - = inactive; . = no result shown; [ ] = remark or other dose. In the library only some 1.6% were active in any assay of this set; here they are far more common. Unless noted, no stated cut-off is given here; in the data, active means inhibition above about 50%; inactive means the rest.

SMILES	eIF4E-4G inh	14-3-3 Bad inh	PKD1 kinase inh	RBBP9 inhibitor	EBV gp42 block
COc1ccc(/C=C2/SC(=O)N(CCC(=O)Nc3ccc(C)cc3)C2=O)cc1OC	-	-	-	-	-
O=C(c1ccoc1)N1CCC(CO)(CCc2ccccc2)CC1	-	-	-	-	-
CCOC(=O)C1CCCCN1Cc1ccccc1C(F)(F)F (stereo unspecified)	-	80	-	-	-
Cc1occc1-c1nnc(SCC(=O)c2ccc(Cl)cc2)n1C	-	-	-	-	-
Cc1ccc(N2C(=O)C(Cl)=C(NCc3ccccc3)C2=O)c(C)c1	-	-	-	-	-
CCC(C)(C)NC(=O)C(c1ccc(F)cc1)N(Cc1ccccc1)C(=O)c1cnccn1 (stereo unspecified)	-	-	-	-	-
Cc1cc(=O)[nH]c(SCC(=O)NC2CCCc3ccccc32)n1 (stereo unspecified)	-	-	.	-	-
O=C1c2cccc3c([N+](=O)[O-])ccc(c23)C(=O)N1c1ccc(Cl)cn1	-	-	-	-	80
CN1CCN(Cc2c(O)ccc3occ(C(=O)c4ccccc4)c23)CC1	-	-	-	-	-
OCCNc1nc(N2CCN(Cc3ccccc3)CC2)nc2ccccc12	-	80	-	-	-
O=Cc1cc(N=Nc2ccccc2Cl)ccc1O	-	-	-	-	-
COc1ccc(NC(=O)NC(=O)c2cc(OCC(F)(F)F)ccc2OCC(F)(F)F)cc1	-	-	.	-	73.6
Cc1ccc(N=Nc2c(N)[nH]n3c(=O)cc(-c4ccccc4)nc23)cc1	-	-	-	-	63
CCOc1ccccc1OCCOCCN1CCN(Cc2ccccc2)CC1	-	84.2	-	-	-
COc1ccc(C2c3cc(OC)c(OC)cc3CCN2S(C)(=O)=O)cc1OC (stereo unspecified)	42	-	-	-	-
COC(=O)c1cc(NC(=O)c2cccc([N+](=O)[O-])c2C)ccc1Cl	-	-	-	-	-
O=C1CCCC/C1=C/Nc1cccc(C(F)(F)F)c1	-	92.9	-	-	-
CC1CCN(C(=S)NC(=O)c2cccs2)CC1	-	-	-	-	-
Cn1c(=O)[nH]c(=O)c2c1nc1n2CCN1Cc1ccccc1	-	-	-	-	-
CC(NC(=O)CSc1nnc(CC(=O)Nc2ccc(Cl)c(Cl)c2)n1C)c1ccccc1 (stereo unspecified)	42.6[fluorescence artefact?]	-	-	-	-
CCOC(=O)c1nc(C)nc(Sc2n[nH]c(-c3ccccc3)n2)c1C	-	-	.	-	-
CCN(CC)S(=O)(=O)c1ccc(NC(=O)c2cc(C(=O)OC)cc([N+](=O)[O-])c2)cc1	33	-	-	-	-
CSc1nc(N)c(C(=O)NC2CCCCC2)s1	-	-	.	-	-
CN(CCOC(=O)/C=C/c1ccco1)Cc1ccccc1	-	-	-	-	-
Fc1cccc(Cl)c1CNc1ccc(N2CCCC2)cc1	35	-	-	-	-
SMILES	eIF4E-4G inh	14-3-3 Bad inh	PKD1 kinase inh	RBBP9 inhibitor	EBV gp42 block
COc1ccc(C(=O)NC2CCCc3ccccc32)cc1S(=O)(=O)N1CCOCC1 (stereo unspecified)	-	-	-	-	-
COc1ccc(O)c(/C=N/n2c(-c3ccco3)csc2=Nc2cccnc2)c1	-	-	-	-	-
COc1cc(/C=C2\SC(N)=NC2=O)ccc1OCC(=O)Nc1ccc(C)cc1	-	97.2[fluorescence artefact?]	-	-	-
CCCC1COC(Cn2cncn2)(c2ccc(C)cc2)O1 (stereo unspecified)	-	88	-	-	-
O=C(N=Nc1c(O)[nH]c2ccc([N+](=O)[O-])cc12)c1ccccc1Cl	-	-	.	-	-
Cc1cccc(NS(=O)(=O)c2cc(C(=O)OC(C)C(=O)NCc3ccc4c(c3)OCO4)ccc2C)c1 (stereo unspecified)	-	-	-	-	-
CC(C)c1ccc(/C=C(/C#N)c2nnc(NC(=O)c3ccccc3)s2)cc1	-	-	-	-	-
O=C(/C=C/c1ccccc1)NCCSc1ccc(Cl)cc1	-	-	-	-	-
S=C1NC[C@H](CC2CCCCC2)N1CCCCC1CCCCC1	31	-	.	.	-
O=C(CSc1nnc2c(n1)[nH]c1ccc(S(=O)(=O)N3CCOCC3)cc12)Nc1ccc(F)c(F)c1	-	-	-	-	-
COc1ccc(C2C(C#N)=C(N)OC3=C2C(=O)CC(C)(C)C3)c([N+](=O)[O-])c1OC (stereo unspecified)	-	-	-	-	-
Cn1c2ccccc2c2cnn(CC(=O)Nc3ccc(F)cc3F)c(=O)c21	-	-	.	-	-
O=C(Nc1cccnc1)c1ccc(S(=O)(=O)c2ccc(Cl)cc2)cc1	-	85.3	-	-	-
CCN1CCN(C(=O)CN(c2ccc(F)c(Cl)c2)S(C)(=O)=O)CC1	-	-	-	-	-
CN(C)c1ccc(/C=C2\SC(=O)N(CC(O)Cn3c4ccccc4c4ccccc43)C2=O)cc1 (stereo unspecified)	-	-	-	-	114.8
CSc1c(C#N)c(N)nc2sc(C(=O)c3ccc(Cl)c(Cl)c3)c(N)c12	-	-	.	-	76
CCCn1c(N)c(NCCN2CCOCC2)c(=O)[nH]c1=O	-	-	-	-	-
CC(=O)Nc1c(-c2ccccc2)nc2ncccn12	33	-	-	-	-
Cc1cc(=O)oc2c(CN3CCCCC3)c(O)c(Cl)cc12	-	73.3[fluorescence artefact?]	-	-	-
O=C(CSCc1ccccn1)Nc1ccccc1	-	-	-	-	-
O=C(C(c1ccccc1)c1ccccc1)N1CCN(Cc2ccco2)CC1	-	71	-	-	-
CCNC(=O)c1ccc(CSc2ccc(Cl)cc2)cc1	36	-	-	-	-
CCCCCCNC(=O)N[C@@H](C(=O)NCCC[C@H]1CN2C(=NC[C@@H]2Cc2ccccc2)N1CCc1cccc(OC)c1)C(C)C	41	-	.	.	-
COc1ccc(CNC(=O)CN(C2CCCCC2)S(C)(=O)=O)cc1	-	-	-	-	-
COc1ccc(-c2cc(C(=O)NCC3CCCO3)c3ccccc3n2)cc1 (stereo unspecified)	-	-	-	-	-
Cc1cc(C)c2c(=O)n(CC(=O)N3CCC(Cc4ccccc4)CC3)sc2n1	-	-	-	-	-
CC(=O)NC1C(=O)N=C(SC(C)C(=O)Nc2cccc(Cl)c2)NC1=O (stereo unspecified)	-	87.4	-	-	-
CC1(C)CC(=O)C2=C(C1)OC(N)=C(C#N)[C@@H]2c1ccccc1[N+](=O)[O-]	-	-	.	-	54
CC(=O)Nc1ccc(S(=O)(=O)NNC(=O)COc2cccc(C)c2)cc1	33[fluorescence artefact?]	-	-	-	-
O=C(Nc1ccc(OC(F)F)cc1)c1ncc(Cl)c(Cl)c1Cl	-	98	-	-	-
